The record followed here is ChEMBL document CHEMBL3868616, “Synthesis and biological evaluation of hesperetin derivatives as agents inducing apoptosis” (2017).

Calls of active or inactive are those of the source. The calls are words filed in the database; no cut-off is given here.

The target of test [1] is Mitogen-activated protein kinase 9 (Homo sapiens) (UniProt P45984). As to the kind of experiment: Increase in JNK2 phosphorylation at Thr183/Tyr185 residues in human HCT116 cells at 50 to 200 uM measured up to 12 hrs by Western blot analysis. It counts as cell-based. Particulars: HCT-116. The method, boiled down: (§1)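 HCT116 cells exposed to 0, 50, 100 or 200 µM for 1 and 12 h. Whole-cell lysates immunoblotted with an antibody specific for phospho-JNK1/2 (Thr183/Tyr185), with GAPDH as the internal loading control.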
Mitogen-activated protein kinase 9 (Homo sapiens), sequence (P45984 whole entry, looked up): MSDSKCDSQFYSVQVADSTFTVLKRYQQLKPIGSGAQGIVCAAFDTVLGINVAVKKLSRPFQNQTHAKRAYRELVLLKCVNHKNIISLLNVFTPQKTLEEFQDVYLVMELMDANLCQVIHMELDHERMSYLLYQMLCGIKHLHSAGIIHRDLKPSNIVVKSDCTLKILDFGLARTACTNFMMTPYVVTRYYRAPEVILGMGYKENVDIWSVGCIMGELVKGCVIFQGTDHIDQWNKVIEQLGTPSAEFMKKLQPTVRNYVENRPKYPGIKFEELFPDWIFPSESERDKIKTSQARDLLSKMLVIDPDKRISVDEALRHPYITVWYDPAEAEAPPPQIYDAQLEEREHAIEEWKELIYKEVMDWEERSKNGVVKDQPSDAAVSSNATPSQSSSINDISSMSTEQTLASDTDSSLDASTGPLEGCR
For orientation: In western blotting, separated proteins are transferred to a membrane and probed.

Test [2] deals with Mitogen-activated protein kinase 8 (Homo sapiens) (UniProt P45983). In words: Increase in JNK1 phosphorylation at Thr183/Tyr185 residues in human HCT116 cells at 50 to 200 uM measured up to 12 hrs by Western blot analysis. Particulars: HCT-116. Format: cell-based. The method, boiled down: as §1
Mitogen-activated protein kinase 8 (Homo sapiens), sequence (P45983 whole entry): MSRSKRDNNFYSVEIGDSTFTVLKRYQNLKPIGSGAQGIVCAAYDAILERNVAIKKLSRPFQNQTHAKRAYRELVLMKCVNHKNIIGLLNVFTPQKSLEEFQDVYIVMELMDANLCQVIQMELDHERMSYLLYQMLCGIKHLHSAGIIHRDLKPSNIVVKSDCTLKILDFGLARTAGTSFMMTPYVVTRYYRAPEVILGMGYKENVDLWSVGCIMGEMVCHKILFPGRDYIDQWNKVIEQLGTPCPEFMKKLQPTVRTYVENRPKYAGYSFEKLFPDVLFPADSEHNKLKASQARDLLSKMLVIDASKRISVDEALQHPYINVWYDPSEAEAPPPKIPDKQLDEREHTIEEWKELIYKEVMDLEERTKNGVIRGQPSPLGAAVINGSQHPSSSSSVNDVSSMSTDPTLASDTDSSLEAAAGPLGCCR
A short description of test [3]: Cytotoxicity against human HCT116 cells assessed as decrease in cell viability at 80 uM after 24 hrs by CCK-8 assay. Format: functional, HCT-116. The method, boiled down: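 HCT116 cells seeded at 5 × 10^3 per well and treated 24 h at 10, 20, 40, 80 and 100 µM. Viability read with CCK-8 as absorbance at 450 nm. Compared with vehicle by one-way ANOVA followed by Sidak's multiple comparisons test.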
For orientation: Formazan colour is commonly taken as a measure of viable cells.

The test system of test [4] is HCT-116. As to the kind of experiment: Induction of apoptosis in human HCT116 cells assessed as necrotic cells at 50 uM after 24 hrs by FITC-annexin V/propidium iodide staining based fluorescence assay (reference value: 2%). Format: functional.
The test system of test [5] is HCT-116. In words: Induction of apoptosis in human HCT116 cells assessed as increase in PARP cleavage at 50 uM measured up to 24 hrs by immuno blot analysis. Format: functional, cell-based. The method, boiled down:
(§2)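 HCT116 cells exposed to 50 µM for 0, 12 and 24 h. Total cell lysates immunoblotted with antibodies against cleaved caspase-9, cleaved caspase-3 and PARP.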

Test [6] concerns the target Mitogen-activated protein kinase 8 (Homo sapiens) (UniProt P45983). In words: Increase in JNK1 phosphorylation at Thr183/Tyr185 residues in human HCT116 cells at 50 to 200 uM measured up to 1 hr by Western blot analysis. It counts as cell-based. As to conditions: HCT-116. The method, boiled down:
as §1

The nature of test [7]: Anticlonogenic activity in human HCT116 cells after 6 days by crystal violet staining based assay. It counts as functional. As to conditions: HCT-116, 144 h. Put shortly:
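HCT116 colon cancer cells, long-term clonogenic survival assay. Compound exposure for six days at 0, 5, 10 and 20 µM (results section also lists 40 µM). Colonies stained with 0.1% crystal violet and quantified by densitometry. GI50 computed from the concentration–response data.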

The test system of test [8] is HCT-116. As to the kind of experiment: Induction of apoptosis in human HCT116 cells assessed as increase in caspase-9 cleavage at 50 uM by immuno blot analysis. It counts as functional, cell-based. As to conditions: TDE = time-dependent effect. Put shortly:
as §2

Test [9] deals with HCT-116. In words: Induction of apoptosis in human HCT116 cells assessed as viable cells at 50 uM after 24 hrs by FITC-annexin V/propidium iodide staining based fluorescence assay (reference value: 90%). Particulars: HCT-116, 24 h, read-out: Activity. It counts as functional.
For test [10], the system named is HCT-116. As to the kind of experiment: Induction of apoptosis in human HCT116 cells assessed as late apoptotic cells at 50 uM after 24 hrs by FITC-annexin V/propidium iodide staining based fluorescence assay (reference value: 3%). Format: functional.
Test [11] concerns the target Mitogen-activated protein kinase 9 (Homo sapiens) (UniProt P45984). In words: Increase in JNK2 phosphorylation at Thr183/Tyr185 residues in human HCT116 cells at 50 to 200 uM measured up to 1 hr by Western blot analysis. It counts as cell-based. Particulars: HCT-116. The method, boiled down: as §1
Test [12] has as its system HCT-116. As to the kind of experiment: Induction of apoptosis in human HCT116 cells assessed as increase in caspase-3 cleavage at 50 uM by immuno blot analysis. Format: functional, cell-based. Particulars: TDE = time-dependent effect. Put shortly: as §2
The test system of test [13] is HCT-116. As to the kind of experiment: Induction of apoptosis in human HCT116 cells assessed as early apoptotic cells at 50 uM after 24 hrs by FITC-annexin V/propidium iodide staining based fluorescence assay (reference value: 6%). Format: functional.
Test [14] deals with Mitogen-activated protein kinase 8 (Homo sapiens) (UniProt P45983). As to the kind of experiment: Increase in JNK1 phosphorylation at Thr183/Tyr185 residues in human HCT116 cells at 50 to 200 uM after 12 hrs by Western blot analysis. Particulars: HCT-116. It counts as cell-based. Put shortly: as §1
The target of test [15] is Mitogen-activated protein kinase 9 (Homo sapiens) (UniProt P45984). As to the kind of experiment: Increase in JNK2 phosphorylation at Thr183/Tyr185 residues in human HCT116 cells at 50 to 200 uM after 12 hrs by Western blot analysis. It counts as cell-based. As to conditions: HCT-116. The method, boiled down:
as §1

The term GI50 denotes the concentration that inhibits growth by half. Lower therefore signals more potent growth inhibition.

On to `CCCC(=O)Oc1cc(O)c2c(c1)O[C@H](c1ccc(OC)c(O)c1)CC2=O`, for which the outcome in test [1], in test [2], in test [5], in test [6] and in test [11] was Active. Besides, the Activity in [3] is 50%; in [4] it was 0%; in test [8], “Tde”; in test [10], 5%; in test [12] it was “Tde”; in [13], 39%. In test [7], this compound registered a GI50 of 12 µM. In addition, the viability at 50 µM in test [9] stood at 55%.

For `CCCC(=O)Oc1cc(O)c2c(c1)O[C@H](c1ccc(OC)c(OC(=O)CCC)c1)CC2=O`, in test [7], the GI50 was 13.2 µM.

For `C/C=C/C(=O)Oc1cc(O)c2c(c1)O[C@H](c1ccc(OC)c(O)c1)CC2=O`, in test [7], the GI50 came to 16.9 µM.

As to `COc1ccc([C@@H]2CC(=O)c3c(O)cc(O)cc3O2)cc1O` [HESPERETIN], the Activity in test [3] turned out to be 15%; in test [4], 0%; in [10], 2%; in test [13], 9%. Also, the GI50 in test [7] is 36.1 µM. The outcome in [14] and in test [15] was Active. Moreover, the viability at 50 µM in test [9] was 88%.

In turn, `COc1ccc([C@@H]2CC(=O)c3c(O)cc(OC(=O)Cc4ccccc4)cc3O2)cc1OC(=O)Cc1ccccc1` gave a GI50 in test [7] of 63.9 µM.

Regarding `COc1ccc([C@@H]2CC(=O)c3c(O)cc(OC(=O)c4ccccc4)cc3O2)cc1O`, in test [7], halving of growth (GI50) required 16.5 µM.

Compound `COc1ccc([C@@H]2CC(=O)c3c(O)cc(OC(=O)c4ccccc4C)cc3O2)cc1O` registered a GI50 in test [7] of 22.9 µM.

The compound `COc1ccc([C@@H]2CC(=O)c3c(O)cc(OC(=O)c4ccc(C)cc4)cc3O2)cc1OC(=O)c1ccc(C)cc1` returned a GI50 in test [7] of 71.7 µM.

Regarding `COc1ccc([C@@H]2CC(=O)c3c(O)cc(OC(=O)c4ccccc4C)cc3O2)cc1OC(=O)c1ccccc1C`, the GI50 in [7] was 48.7 µM.

Take `COc1ccc([C@@H]2CC(=O)c3c(O)cc(OC(=O)/C=C/c4ccccc4)cc3O2)cc1OC(=O)/C=C/c1ccccc1`: the GI50 in [7] stood at 21 µM.

`COc1ccc([C@@H]2CC(=O)c3c(O)cc(OC(=O)C(C)(C)C)cc3O2)cc1O` displayed a GI50 in [7] of 31.5 µM.

In [7], `COc1ccc([C@@H]2CC(=O)c3c(O)cc(OC(=O)c4ccccc4)cc3O2)cc1OC(=O)c1ccccc1` had a GI50 of 46 µM.

In [7], `COc1ccc(C(=O)Oc2cc(O)c3c(c2)O[C@H](c2ccc(OC)c(OC(=O)c4ccc(OC)cc4)c2)CC3=O)cc1` returned a GI50 of 35.7 µM.
